Compound activity from PubChem BioAssay.
Only some compounds are listed: those with a hit (about 7.9% of all), similar ones and a draw of the others.
D1 allo mod: D1 dopamine receptor (human) allosteric modulation; P21728; HEK293 D1, CRE-luciferase, dopamine EC30 potentiation; actives deviate in either direction; B-score at 10 µM; hit rate 5.9% among 58,000; AID 641;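 active means luminescence count or its row- and column-corrected plate score outside the 99.7% band of the plate's sample wells, on either side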
JNK3 inh: blocks human JNK3 kinase activity. P53779. inhibition, % at 8 µM. hit rate 0.61% among 60,000. purified JNK3 kinase activity, HTS; in the data active means inhibition above about 17%;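 further: 0% = DMSO and 100% = reference inhibitor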
HEK293 NFkB inh: lowers PMA/ionomycin-induced NF-kB signal in HEK293 cells; HEK-293 NF-kB luciferase reporter, luminescence; inhibition, % at 3 µM; hit rate 0.21% among 62,000;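 active means inhibition above the mean of all tested compounds plus 3 SD, cut at about 40% in these data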;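 further: 0% = stimulated DMSO wells and 100% = 10 µM reference inhibitor 5653914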
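System – HEK-293 cells with stable firefly luciferase reporter driven by four HIV NF-kB elements · Doses – one dose, 3 µM · Schedule – 1 h compound pre-incubation, 16 h PMA/ionomycin at 37 °C · Technique – luminescence from luciferase substrate reagent · Measure – percent inhibition normalized per plate to DMSO and reference-inhibitor controls · Replicates – tested once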
RORa activator: activates the human nuclear receptor RORA. AID 560. CHO-K1 Gal4-RORA LBD luciferase reporter, luminescence; percent increase over mock-subtracted basal signal. activation, % at 10 µM. hit rate 1.5% among 65,000;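 active means activation above the mean of all tested compounds plus 3 SD, cut at about 49% in these data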;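 further: 0% = DMSO-treated RORA cells and 100% = added signal equal to DMSO minus mock-transfected cells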
SF-1 act: activators of human nuclear receptor SF-1; CHO-K1 Gal4-SF-1 LBD luciferase reporter; % increase over DMSO SF-1-specific signal; hit rate 1.9% among 65,000; AID 522; activation, % at 10 µM;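 active means activation above the mean activation of all tested compounds plus 3 SD, cut at about 50% in these data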
Target sequence (Q13285 whole entry, looked up, the tested form may be a part): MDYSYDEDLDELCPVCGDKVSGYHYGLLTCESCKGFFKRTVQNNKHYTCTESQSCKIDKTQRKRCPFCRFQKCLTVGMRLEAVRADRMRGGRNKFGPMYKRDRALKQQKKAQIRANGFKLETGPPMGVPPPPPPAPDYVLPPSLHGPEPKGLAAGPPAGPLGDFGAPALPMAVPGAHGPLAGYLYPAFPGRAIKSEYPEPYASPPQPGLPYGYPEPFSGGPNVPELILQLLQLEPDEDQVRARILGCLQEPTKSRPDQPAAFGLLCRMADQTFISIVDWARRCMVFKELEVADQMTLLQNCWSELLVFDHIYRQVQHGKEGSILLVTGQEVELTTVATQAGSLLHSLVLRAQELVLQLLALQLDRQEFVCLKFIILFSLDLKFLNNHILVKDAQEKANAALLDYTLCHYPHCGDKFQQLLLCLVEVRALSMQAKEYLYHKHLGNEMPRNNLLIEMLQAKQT
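Test system: CHO-K1 cells with Gal4–hSF-1 LBD chimera plus Gal4-driven luciferase; Input: 4,000 cells/well; Compound: 10 µM only; Times: 20 h compound treatment, 37 °C; Measured by: steady-glow luciferase luminescence, read after 15 min reagent incubation; Measure: percent activation versus DMSO; Control set: DMSO and mock-transfected background; Replicates: one test per compound.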
D1 mod confirm: D1 receptor (human) allosteric modulation, confirmed. shares compounds with D1 allo mod. HEK293 D1 CRE-luciferase, dopamine EC30 potentiation; stronger effect = higher value. luminescence at 10 µM. hit rate 88% among 2,200. AID 642;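 active means luminescence in either of two replicates above the same-plate mean plus 3 SD of the low-dose dopamine control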
D1 no dopamine: activates D1 CRE-luciferase signal without dopamine present; HEK293 D1 CRE-luciferase, luminescence, no dopamine; stronger effect = higher value; luminescence at 10 µM; shares compounds with D1 allo mod; hit rate 0.8% among 1,900; in the data active means luminescence above about 3900
Isoprot counter: isoproterenol response counter-screen activity for D1 modulators | hit rate 63% among 2,200 | calls only at 10 µM | AID 647 | shares compounds with D1 allo mod | HEK293 D1 CRE-luciferase, isoproterenol EC30 counter-screen;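 active means luminescence in either replicate above plate mean of wells with a partly effective reference agonist dose plus 3 SD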;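 further: isoproterenol raises cAMP through native beta-adrenoceptor Gs so signal bypasses D1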
* hit, by the source's call.

For O=C(O)c1nn(-c2ccc(Cl)cc2)ccc1=O the results were D1 allo mod 0.95, HEK293 NFkB inh 15, RORa activator -17 and SF-1 act -7.
For Cc1cccc(C(=O)Nc2cc(=O)n(C)c(=O)n2C)c1 the results were D1 allo mod 0.82, JNK3 inh 4, HEK293 NFkB inh 7, RORa activator -14 and SF-1 act 4.
For CC(=O)N(Cc1cc2cc(C)c(C)cc2n2nnnc12)CC1COCCO1 (stereo not given) the results were D1 allo mod 1.9, JNK3 inh -7, HEK293 NFkB inh 19, RORa activator -9 and SF-1 act -3.
Screening Cc1cccc(Cn2c(N(C)Cc3ccccc3)nc3c2c(=O)[nH]c(=O)n3C)c1 returned D1 allo mod 8*, JNK3 inh 3, HEK293 NFkB inh 5, RORa activator 9, SF-1 act 15, D1 mod confirm 19408*, D1 no dopamine 1708 and Isoprot counter active.
`O=C(O)CCc1nc(-c2ccc(Cl)cc2)no1` gave D1 allo mod -0.24, JNK3 inh 3, HEK293 NFkB inh 16, RORa activator -10 and SF-1 act -1.
Screening CN(CCc1ccccn1)Cc1ccc(Cl)cc1Cl returned D1 allo mod -0.27, JNK3 inh -2, HEK293 NFkB inh -1, RORa activator 1 and SF-1 act 15.
`CCOC(=O)N1CCN(CC(O)c2ccc3cc[nH]c3c2)CC1` (stereo not given) gave D1 allo mod -0.8, JNK3 inh 4, HEK293 NFkB inh 4, RORa activator 7 and SF-1 act -6.
`COc1ccc(CN2C(=O)c3cccnc3C2Nc2ccc(OC)c(Cl)c2)cc1` (stereo not given) gave D1 allo mod 7.6*, JNK3 inh -1, HEK293 NFkB inh 10, RORa activator -4, SF-1 act 4, D1 mod confirm 13912* and Isoprot counter active.
For COc1cccc(C2CC(c3cccc(Br)c3)n3nc(N)nc3N2)c1 (stereo not given) the results were D1 allo mod 9.3*, JNK3 inh -1, HEK293 NFkB inh 3, RORa activator 8, SF-1 act 10, D1 mod confirm 12600*, D1 no dopamine 1776 and Isoprot counter active.
COc1ccc(C(=O)N2CCN(S(=O)(=O)c3cc(Cl)ccc3OC)CC2)cc1 was read as D1 allo mod 0.38, JNK3 inh 5, HEK293 NFkB inh -14, RORa activator -12 and SF-1 act -4.
`C=CCNCc1cccn1-c1ccccc1` gave D1 allo mod 0.067, JNK3 inh 3, HEK293 NFkB inh 10, RORa activator -1 and SF-1 act 20.
COc1ccc(-c2nc(N3CCOCC3)nc3n[nH]c(N)c23)cc1 was read as D1 allo mod 5*, HEK293 NFkB inh 9, RORa activator -7, SF-1 act 14, D1 mod confirm 12424* and Isoprot counter active.
`COc1ccc(-c2cc(-c3cc(F)ccc3O)[nH]n2)cc1OC` gave D1 allo mod 0.59, JNK3 inh -3, HEK293 NFkB inh -7, RORa activator 4 and SF-1 act 36.
`COc1cccc(-c2csc3nnc(SCC(=O)c4ccc(NC(C)=O)cc4)n23)c1` gave D1 allo mod 3*, JNK3 inh -1, HEK293 NFkB inh 3, RORa activator -1, SF-1 act -22, D1 mod confirm 9644*, D1 no dopamine 1744 and Isoprot counter active.
For Cc1ccc(-n2ncc3c(NCc4cccnc4)ncnc32)c(C)c1 the results were JNK3 inh -2, RORa activator -47 and SF-1 act -42.
For NC(=O)c1cnn2c(C(F)(F)F)cc(-c3ccccc3)nc12 the results were D1 allo mod 7.9*, JNK3 inh -5, HEK293 NFkB inh 1, RORa activator 1, SF-1 act 4, D1 mod confirm 17628*, D1 no dopamine 1408 and Isoprot counter active.
Screening CCn1c(SCC(=O)N(Cc2ccccc2)C2CCS(=O)(=O)C2)nc2ccccc2c1=O (stereo not given) returned D1 allo mod 8.9*, JNK3 inh 8, HEK293 NFkB inh 18, RORa activator 11, SF-1 act 7, D1 mod confirm 13696* and Isoprot counter active.
`COc1ccc(OC)c2c1sc(=NC(=O)c1ccco1)n2C` gave D1 allo mod 3.2*, JNK3 inh 3, HEK293 NFkB inh 0, RORa activator 43, SF-1 act 1, D1 mod confirm 13568*, D1 no dopamine 1564 and Isoprot counter active.
`CCOc1ccccc1-c1nc(SCC(=O)O)n[nH]1` gave D1 allo mod 3.8*, JNK3 inh 11, HEK293 NFkB inh -5, RORa activator 2, SF-1 act 3, D1 mod confirm 5488, D1 no dopamine 1396 and Isoprot counter inactive.
`CCOC(=O)Cn1c(=O)oc2cc(S(=O)(=O)Nc3ccc(N(CC)CC)cc3C)ccc21` gave D1 allo mod -0.23, JNK3 inh 2, HEK293 NFkB inh -4, RORa activator 1 and SF-1 act -3.
Cc1ccc(Nc2nc(N)nc(CN3CCN(C(=O)c4ccco4)CC3)n2)cc1Cl was read as D1 allo mod 5.4*, JNK3 inh 0, HEK293 NFkB inh 13, RORa activator -3, SF-1 act 5, D1 mod confirm 12072*, D1 no dopamine 1624 and Isoprot counter active.
`CCc1oc2ccccc2c1C(=O)CCN1CCCCC1` gave D1 allo mod -1.1, JNK3 inh -9, HEK293 NFkB inh -3, RORa activator 12 and SF-1 act -29.
`N#Cc1nc(-c2ccco2)oc1NCc1ccco1` gave D1 allo mod 9.5*, JNK3 inh -7, HEK293 NFkB inh 20, RORa activator 12, SF-1 act -13, D1 mod confirm 13820*, D1 no dopamine 1564 and Isoprot counter active.
`c1csc(-c2nc3nc4ccccc4nc3n2Cc2ccc3c(c2)OCO3)c1` gave D1 allo mod 8.9*, JNK3 inh 6, HEK293 NFkB inh 10, RORa activator 43, SF-1 act 63*, D1 mod confirm 10488*, D1 no dopamine 1716 and Isoprot counter active.
